According to ChEMBL document CHEMBL3526067, “Metabolism of bis(4-fluorobenzyl)trisulfide and its formation of hemoglobin adduct in rat erythrocytes” (Drug Metab Dispos, 2013):

Legend:
[1] = Drug metabolism in phosphate buffered saline treated with BFBTS at 5 uM by HPLC analysis in presence of N-acetyl cysteine; assay type: physicochemical; settings: buffer
[2] = Drug level in Sprague-Dawley rat RBC treated with BFBDS by HPLC analysis; assay type: ADME, cell-based; settings: erythrocyte
Method in brief: (§1)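 Male Sprague-Dawley rat RBCs (200–220 g rats), washed three times with PBS pH 7.4 and resuspended in PBS, incubated separately with each metabolite. Metabolites confirmed against authentic standards.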

Blood [3] = assay: Drug level in Sprague-Dawley rat whole blood treated with BFBTS at 50 uM by GC/MS analysis; assay type: ADME, tissue-based
[4] = Drug level in Sprague-Dawley rat RBC treated with p-FBA by HPLC analysis; assay type: ADME, cell-based; settings: erythrocyte
[5] = Drug metabolism in Sprague-Dawley rat RBC assessed as BFBTS formation by HPLC analysis; assay type: ADME, cell-based; settings: erythrocyte
Method in brief: (§2)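 BFBTS (final 50 μM) incubated at 37°C with rat RBCs diluted with an equal volume of PBS, for 5, 10, 15, 30, 45 and 60 min. For M2 (p-FBM) and M3 (p-FBA), two volumes of acetonitrile added before HPLC. BFBTS and M1 were extracted by a cited method.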

[6] = Drug metabolism in phosphate buffered saline treated with BFBTS at 5 uM by HPLC analysis in presence of coenzyme A; assay type: physicochemical; settings: buffer
[7] = Drug metabolism in Sprague-Dawley rat RBC assessed as p-FBA metabolite formation by HPLC analysis; assay type: ADME, cell-based; settings: erythrocyte; method in brief: as §2
[8] = Drug metabolism in phosphate buffered saline treated with BFBTS at 5 uM by HPLC analysis in presence of cysteine; assay type: physicochemical; settings: buffer
[9] = Drug level in Sprague-Dawley rat RBC treated with BFBTS by HPLC analysis; assay type: ADME, cell-based; settings: erythrocyte; method in brief: as §1
Blood [10] = assay: Drug level in Sprague-Dawley rat whole blood treated with BFBTS at 50 uM after 15 mins by HPLC analysis; assay type: ADME, tissue-based; settings: 0.25 h
Blood [11] = assay: Drug level in Sprague-Dawley rat whole blood treated with BFBTS by HPLC analysis; assay type: ADME, tissue-based
[12] = Drug level in phosphate buffered saline treated with BFBTS at 5 uM by HPLC analysis in presence of GSH; assay type: physicochemical; settings: buffer
[13] = Drug metabolism in Sprague-Dawley rat RBC assessed as BFBDS metabolite formation by HPLC analysis; assay type: ADME, cell-based; settings: erythrocyte; method in brief: as §2
Blood [14] = assay: Retention time in Sprague-Dawley rat whole blood treated with 50 uM Bis(4-fluorobenzyl)trisulfide after 15 mins by HPLC analysis; assay type: ADME, tissue-based; settings: 0.25 h
Blood [15] = assay: Drug metabolism in Sprague-Dawley rat whole blood assessed as p-FBM metabolite formation by HPLC analysis; assay type: ADME, tissue-based
[16] = Half life in Sprague-Dawley rat diluted RBC at 1 uM by HPLC analysis; assay type: ADME, cell-based, Erythrocyte; settings: diluted red blood cells (RBC)
Blood [17] = assay: Drug metabolism in Sprague-Dawley rat whole blood assessed as p-FBM metabolite formation at 50 uM by GC/MS analysis; assay type: ADME, tissue-based
[18] = Drug metabolism in phosphate buffered saline assessed as p-FBM metabolite formation at 5 uM by HPLC analysis in presence of GSH; assay type: physicochemical; settings: buffer
[19] = Drug metabolism in Sprague-Dawley rat RBC assessed as p-FBA metabolite formation at slow rate at 50 uM by HPLC analysis; assay type: ADME, cell-based; settings: erythrocyte; method in brief: as §2
[20] = Drug recovery in Sprague-Dawley rat plasma at 64 uM after 2 hrs by HPLC analysis; assay type: ADME, cell-free; settings: read-out: Drug recovery
Method in brief: (§3)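 Recovery test: BFBTS 64 μM incubated for 2 h with rat whole blood, plasma (3,000 g, 10 min) or PBS-washed RBCs. Liquid-liquid extraction, then HPLC; recovery compared across the three matrices.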

[21] = Drug metabolism in phosphate buffered saline assessed as BFBDS metabolite formation at 5 uM by HPLC analysis in presence of N-acetyl cysteine; assay type: physicochemical; settings: buffer
[22] = Drug metabolism in phosphate buffered saline assessed as BFBDS metabolite formation at 5 uM by HPLC analysis in presence of GSH; assay type: physicochemical; settings: buffer
[23] = Half life in Sprague-Dawley rat diluted RBC at 25 uM by HPLC analysis; assay type: ADME, cell-based, Erythrocyte; settings: diluted red blood cells (RBC)
Method in brief: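 BFBTS incubated with diluted rat RBCs (10^8/ml) for 1.5, 3, 5, 10 and 15 min. After extraction, BFBTS measured by HPLC. Half-life from nonlinear regression of concentration-time data; n = 3, means with SD.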

Blood [24] = assay: Drug metabolism in Sprague-Dawley rat whole blood assessed as p-FBA metabolite formation at 50 uM by UPLC-MS/MS analysis; assay type: ADME, tissue-based
Method in brief: (§4)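 p-FBA in rat whole blood incubated with BFBTS, measured by UPLC-MS. 0.1% formic acid/acetonitrile gradient at 0.2 ml/min, column 25°C. Capillary 3.30 kV, cone 31 V, source 150°C, desolvation 350°C.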

[25] = Drug recovery in Sprague-Dawley rat RBC at 64 uM after 2 hrs by HPLC analysis; assay type: ADME, cell-based; settings: erythrocyte; method in brief: as §3
[26] = Stability of compound in phosphate buffered saline at 5 uM after 30 mins by HPLC analysis in presence of GSH; assay type: physicochemical; settings: buffer, 0.5 h
[27] = Stability of compound in phosphate buffered saline at 5 uM after 30 mins by HPLC analysis in presence of coenzyme A; assay type: physicochemical; settings: buffer, 0.5 h
[28] = Drug metabolism in phosphate buffered saline assessed as BFBDS metabolite formation at 5 uM by HPLC analysis in presence of cysteine; assay type: physicochemical; settings: buffer
[29] = Stability in Sprague-Dawley rat RBC at 5 uM incubated for 1 hr after 5 mM thiol residue blocking agent iodoacetamide challenge by HPLC analysis; assay type: ADME, cell-based; settings: erythrocyte
[30] = Drug level in Sprague-Dawley rat RBC treated with p-FBM by HPLC analysis; assay type: ADME, cell-based; settings: erythrocyte; method in brief: as §1
Blood [31] = assay: Drug metabolism in Sprague-Dawley rat whole blood assessed as BFBDS metabolite formation at 50 uM by GC/MS analysis; assay type: ADME, tissue-based
[32] = Drug metabolism in phosphate buffered saline assessed as p-FBM metabolite formation at 5 uM by HPLC analysis in presence of cysteine; assay type: physicochemical; settings: buffer
Blood [33] = assay: Drug metabolism in Sprague-Dawley rat whole blood assessed as BFBDS metabolite formation by HPLC analysis; assay type: ADME, tissue-based
[34] = Drug metabolism in Sprague-Dawley rat RBC assessed as rapid p-FBM metabolite formation at 50 uM by HPLC analysis; assay type: ADME, cell-based; settings: erythrocyte; method in brief: as §2
[35] = Stability of compound in phosphate buffered saline at 5 uM after 30 mins by HPLC analysis in presence of cysteine; assay type: physicochemical; settings: buffer, 0.5 h
[36] = Drug recovery in Sprague-Dawley rat whole blood at 64 uM after 2 hrs by HPLC analysis; assay type: ADME, tissue-based; settings: read-out: Drug recovery; method in brief: as §3
Blood [37] = assay: Drug metabolism in Sprague-Dawley rat whole blood assessed as p-FBA metabolite formation by HPLC analysis; assay type: ADME, tissue-based
[38] = Drug metabolism in Sprague-Dawley rat RBC assessed as p-FBM metabolite formation by HPLC analysis; assay type: ADME, cell-based; settings: erythrocyte; method in brief: as §2
[39] = Drug metabolism in phosphate buffered saline assessed as p-FBM metabolite formation at 5 uM by HPLC analysis in presence of coenzyme A; assay type: physicochemical; settings: buffer
[40] = Stability of compound in phosphate buffered saline at 5 uM after 30 mins by HPLC analysis in presence of N-acetyl cysteine; assay type: physicochemical; settings: buffer, 0.5 h
Blood [41] = assay: Drug level in Sprague-Dawley rat whole blood treated with BFBTS at 50 uM by UPLC-MS/MS analysis; assay type: ADME, tissue-based; method in brief: as §4
[42] = Drug level in phosphate buffered saline treated with BFBTS at 5 uM at pH 7.4 after 30 mins by LC-MS analysis in presence of GSH; assay type: physicochemical; settings: buffer, pH 7.4, 0.5 h
Method in brief: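 BFBTS 5 μM incubated with GSH 0.5 mM in PBS pH 7.4 for 30 min. Two volumes of acetonitrile added, then HPLC and LC-MS to identify reaction products.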

Structure (SMILES): Fc1ccc(CS)cc1
- Drug metabolism [1]: metabolite_detected
- Drug metabolism [2]: metabolite_detected
- Drug metabolism (Blood [3]): metabolite_detected
- Drug metabolism [4]: metabolite_not_detected
- Drug metabolism [5]: metabolite_not_detected
- Drug metabolism [6]: metabolite_detected
- Drug metabolism [7]: metabolite_detected
- Drug metabolism [8]: metabolite_detected
- Drug metabolism [9]: metabolite_detected
- Drug metabolism (Blood [10]): metabolite_detected
- Drug metabolism (Blood [11]): metabolite_detected
- Drug metabolism [12]: metabolite_detected
- Drug metabolism [13]: metabolite_detected
- Retention_time (Blood [14]): 24.66 min

Structure (SMILES): Fc1ccc(CSSSCc2ccc(F)cc2)cc1
- Drug metabolism (Blood [15]): metabolite_detected
- Drug metabolism [2]: metabolite_not_detected
- half-life at 1 µM [16]: < 30 s
- Drug metabolism (Blood [17]): metabolite_detected
- Drug metabolism [4]: metabolite_not_detected
- Drug metabolism [18]: metabolite_detected
- Drug metabolism [19]: metabolite_detected
- remaining at 2 h, 64 µM [20]: 13%
- Drug metabolism [21]: metabolite_detected
- Drug metabolism [22]: metabolite_detected
- half-life at 25 µM [23]: 24 s
- Drug metabolism (Blood [24]): metabolite_detected
- Drug recovery [25]: Not Active
- Stability [26]: Unstable
- Stability [27]: Unstable
- Drug metabolism [28]: metabolite_detected
- Stability [29]: Stable
- Drug metabolism [7]: metabolite_detected
- Drug metabolism [30]: metabolite_not_detected
- Drug metabolism (Blood [31]): metabolite_detected
- Drug metabolism [32]: metabolite_detected
- Drug metabolism (Blood [33]): metabolite_detected
- Drug metabolism [34]: metabolite_detected
- Stability [35]: Unstable
- remaining at 2 h, 64 µM [36]: 2.54%
- Drug metabolism (Blood [37]): metabolite_detected
- Drug metabolism [38]: metabolite_detected
- Drug metabolism [13]: metabolite_detected
- Drug metabolism [39]: metabolite_detected
- Stability [40]: Unstable

Structure (SMILES): O=C(O)c1ccc(F)cc1
- Drug metabolism [2]: metabolite_detected
- Drug metabolism [5]: metabolite_not_detected
- Drug metabolism (Blood [41]): metabolite_detected
- Drug metabolism [30]: metabolite_detected
- Drug metabolism [9]: metabolite_detected
- Drug metabolism (Blood [10]): metabolite_detected
- Drug metabolism (Blood [11]): metabolite_detected
- Drug metabolism [38]: metabolite_not_detected
- Drug metabolism [13]: metabolite_not_detected
- Retention_time (Blood [14]): 8.15 min

Structure (SMILES): Fc1ccc(CSSCc2ccc(F)cc2)cc1
- Drug metabolism [1]: metabolite_detected
- Drug metabolism (Blood [3]): metabolite_detected
- Drug metabolism [4]: metabolite_not_detected
- Drug metabolism [5]: metabolite_not_detected
- Drug metabolism [6]: metabolite_detected
- Drug metabolism [7]: metabolite_detected
- Drug metabolism [30]: metabolite_detected
- Drug metabolism [8]: metabolite_detected
- Drug metabolism [9]: metabolite_detected
- Drug metabolism (Blood [10]): metabolite_detected
- Drug metabolism (Blood [11]): metabolite_detected
- Drug metabolism [38]: metabolite_detected
- Drug metabolism [12]: metabolite_detected
- Retention_time (Blood [14]): 38.89 min

Structure (SMILES): N[C@@H](CCC(=O)N[C@@H](CSSCc1ccc(F)cc1)C(=O)NCC(=O)O)C(=O)O
- Drug uptake [42]: metabolite_detected
